Measured values: ChEMBL document CHEMBL1146596, “New lupane derived compounds with pro-apoptotic activity in cancer cells: synthesis and structure-activity relationships” (2003)

System: CCRF-CEM
Experiment: Cytotoxicity against chemosensitive CEM-T lymphoblastc leukemia cell line.
Format: functional, Homo sapiens
Method in brief: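 Cells were kept in DMEM/RPMI 1640 with 10% fetal calf serum, 2 mM glutamine and antibiotics. They were seeded at 2500–30 000 cells/well according to growth characteristics and preincubated 24 h at 37 °C, 5% CO2. Four-fold compound dilutions were tested in duplicate for 72 h. MTT was then added for 1–4 h, the formazan was dissolved in 10% SDS (pH 5.5) overnight, and OD was read at 540 nm. Survival was taken relative to mean control, and TCS50 was derived from dose–response curves.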

SMILES	TCS50 [µM]
CC(=O)OCOC(=O)[C@@]12CC[C@]3(C)[C@H](CC[C@@H]4[C@@]5(C)CC[C@H](OC(C)=O)C(C)(C)[C@@H]5CC[C@]43C)C1=C(C(C)C)C(=O)C2=O	3
COC(=O)[C@@]1(CC(=O)C(=O)C(C)C)CC[C@]2(C)[C@H](CC[C@@H]3[C@@]4(C)CC[C@H](OC(C)=O)C(C)(C)[C@@H]4CC[C@]32C)C1=O	107
COC(=O)C[C@]1(C(=O)OCOC(=O)C(C)(C)C)CC[C@]2(C)[C@H](CC[C@@H]3[C@@]4(C)CC[C@H](OC(C)=O)C(C)(C)[C@@H]4CC[C@]32C)C1=O	99
CC(=O)OC[C@]12C=CC(C(C)C)=C1[C@H]1CC[C@@H]3[C@@]4(C)CC[C@H](OC(C)=O)C(C)(C)[C@@H]4CC[C@@]3(C)[C@]1(C)CC2	>250
COC(=O)C[C@]1(COC(C)=O)CC[C@]2(C)[C@H](CC[C@@H]3[C@@]4(C)CC[C@H](OC(C)=O)C(C)(C)[C@@H]4CC[C@]32C)C1=O	>250
CC(=O)O[C@H]1CC[C@]2(C)[C@H]3CC[C@@H]4C(=O)[C@]5(CC[C@@]4(C)[C@]3(C)CC[C@H]2C1(C)C)COC(=O)C5	>250
CC(=O)O[C@H]1CC[C@]2(C)[C@H]3CC[C@H](C(=O)O)[C@@](C)(CCC(=O)O)[C@]3(C)CC[C@H]2C1(C)C	>250
COC(=O)C[C@]1(C(=O)OC)CC[C@]2(C)[C@H](CC[C@@H]3[C@@]4(C)CC[C@H](OC(C)=O)C(C)(C)[C@@H]4CC[C@]32C)C1=O	>250
CC(=O)OC[C@@]12CC[C@]3(C)[C@H](CC[C@@H]4[C@@]5(C)CC[C@H](OC(C)=O)C(C)(C)[C@@H]5CC[C@]43C)C1=C(C(C)C)C(=O)OC2=O	>250
CC(=O)OCOC(=O)[C@@]12CC[C@]3(C)[C@H](CC[C@@H]4[C@@]5(C)CC[C@H](OC(C)=O)C(C)(C)[C@@H]5CC[C@]43C)C1=C(C(C)C)C(=O)C2	>250
C=C1CC[C@]2(C)[C@H](CC[C@@H]3[C@@]4(C)CC[C@H](OC(C)=O)C(C)(C)[C@@H]4CC[C@]32C)C1=O	>250
COC(=O)C[C@]1(C(=O)OCOC(C)=O)CC[C@]2(C)[C@H](CC[C@@H]3[C@@]4(C)CC[C@H](OC(C)=O)C(C)(C)[C@@H]4CC[C@]32C)C1=O	94
CC(=O)OCOC(=O)[C@@]1(CC(=O)C(=O)C(C)C)CC[C@]2(C)[C@H](CC[C@@H]3[C@@]4(C)CC[C@H](OC(C)=O)C(C)(C)[C@@H]4CC[C@]32C)C1=O	18
CC(=O)OC[C@@]12CC[C@]3(C)[C@H](CC[C@@H]4[C@@]5(C)CC[C@H](OC(C)=O)C(C)(C)[C@@H]5CC[C@]43C)C1=C(C(C)C)C(=O)C2	14
CC(=O)O[C@H]1CC[C@]2(C)[C@H]3CC[C@H](C(=O)OCOC(=O)C(C)(C)C)[C@@](C)(CCC(=O)OCOC(=O)C(C)(C)C)[C@]3(C)CC[C@H]2C1(C)C	>250
COC(=O)[C@@]12CC[C@]3(C)[C@H](CC[C@@H]4[C@@]5(C)CC[C@H](OC(C)=O)C(C)(C)[C@@H]5CC[C@]43C)C1=C(C(C)C)C(=O)OC2=O	127
CC(=O)OC[C@@]1(CC(=O)C(=O)C(C)C)CC[C@]2(C)[C@H](CC[C@@H]3[C@@]4(C)CC[C@H](OC(C)=O)C(C)(C)[C@@H]4CC[C@]32C)C1=O	>250
